CSC inhib: cancer stem cell viability inhibitors, primary screen, luminescence | cancer stem cell-like cells viability | inhibition, % at 7.5 µM | 1.1% of 300,000 active; in the data active = inhibition above about 75%; inconclusive = no clear call, values can overlap the other calls; tested in HMLE shEcad cells
T cruzi inh: inhibitors of intracellular T. cruzi growth, primary screen, luminescence, NIH3T3 host cells. T. cruzi beta-gal in NIH3T3, 90 h. inhibition, % (test concentration not listed). 1.4% of 300,000 active;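 active = mean inhibition across valid replicates above about 55%, limit read from the data; inconclusive = mean below that limit but half or more replicates reach it; inactive = mean below it, under half of replicates reach it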;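 note: signal also drops with host cell toxicity which is not excluded here; higher percent means less beta-gal luminescence so fewer parasites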
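Read-out: Parasite load inhibition, % | Test system: Mouse NIH/3T3 fibroblasts infected with β-gal-expressing T. cruzi Tulahuen C4 | Amount: 5,000 cells/well | Medium: DMEM, 2% fetal bovine serum | Signal: GalScreen β-gal luminescence, detergent lysis, 60 min | Timing: 3 h attach, ≥90 h co-culture | Also added: Tulahuen C4 trypomastigotes, 5000/well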
SKKanGAS inh: S. pyogenes SKKanGAS growth inhibitors in kanamycin, primary screen, streptokinase expression inhibitor project, SKKanGAS strain, BacTiter-Glo luminescence; 6 h; AID 1662, 2009; inhibition, % at 7.5 µM; 1.3% of 300,000 active;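 active = mean replicate score, as percent of positive control median, at least 50; inconclusive = mean below 50 but one replicate at or above 50; inactive = mean and every replicate below 50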;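 note: strain carries kanamycin resistance gene driven by streptokinase promoter and grows in 40 µg/ml kanamycin; loss of luminescence reflects streptokinase promoter inhibition or plain growth inhibition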
Mdm2 MdmX PPI: inhibitors of human Mdm2-MdmX association, primary screen, cell-based, luminescence, split luciferase, SaOS-2, uHTS | Protein Mdm4 (Homo sapiens) + E3 ubiquitin-protein ligase Mdm2 (Homo sapiens), … | SaOS-2 split-luciferase Mdm2/MdmX complementation | inhibition, % at 8 µM | 3% of 330,000 active | AID 485346, 2010;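 active = inhibition of at least 50% at 8 µM in the primary screen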
Target sequence (O15151 whole entry, looked up): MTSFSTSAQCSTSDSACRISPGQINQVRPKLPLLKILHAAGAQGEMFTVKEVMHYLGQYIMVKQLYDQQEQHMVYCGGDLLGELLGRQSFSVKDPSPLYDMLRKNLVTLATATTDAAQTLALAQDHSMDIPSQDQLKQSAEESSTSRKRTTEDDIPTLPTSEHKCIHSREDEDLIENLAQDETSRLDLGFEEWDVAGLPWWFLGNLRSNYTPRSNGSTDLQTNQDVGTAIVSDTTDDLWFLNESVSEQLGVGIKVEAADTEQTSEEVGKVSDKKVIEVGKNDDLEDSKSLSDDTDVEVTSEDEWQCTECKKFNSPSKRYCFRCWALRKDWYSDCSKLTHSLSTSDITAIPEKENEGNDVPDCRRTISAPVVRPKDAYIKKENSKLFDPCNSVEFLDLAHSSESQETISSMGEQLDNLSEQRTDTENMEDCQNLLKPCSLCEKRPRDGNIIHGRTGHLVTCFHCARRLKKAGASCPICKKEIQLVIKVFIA
Target sequence (Q00987 whole entry, looked up): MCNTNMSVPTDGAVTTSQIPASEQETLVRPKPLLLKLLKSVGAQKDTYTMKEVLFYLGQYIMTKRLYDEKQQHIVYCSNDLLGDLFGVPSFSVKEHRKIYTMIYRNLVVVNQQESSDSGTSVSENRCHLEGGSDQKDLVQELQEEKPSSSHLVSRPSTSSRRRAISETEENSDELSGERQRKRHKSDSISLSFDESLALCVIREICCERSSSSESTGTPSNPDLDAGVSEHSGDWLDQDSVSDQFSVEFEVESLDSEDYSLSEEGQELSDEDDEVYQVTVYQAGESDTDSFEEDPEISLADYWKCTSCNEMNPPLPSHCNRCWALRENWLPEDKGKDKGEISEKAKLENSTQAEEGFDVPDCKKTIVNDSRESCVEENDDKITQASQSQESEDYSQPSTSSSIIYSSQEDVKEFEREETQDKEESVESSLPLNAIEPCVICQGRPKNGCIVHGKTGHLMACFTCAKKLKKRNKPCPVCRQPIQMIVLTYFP
Beta cell apopt: inhibitors of cytokine-induced beta cell apoptosis, primary screen, luminescence; INS-1E cytokine-induced death, ATP luminescence, 48 h; percent of positive-control rescue, neutral wells zero; 0.8% of 300,000 active; protection from apoptosis, % (test concentration not listed);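 active = Every replicate reaches about 75%, or at least half do and their mean reaches it too, limit read from the data; inconclusive = At least half of replicates reach the limit but their mean does not; inactive = Under half of replicates reach the limit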;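 note: higher means more ATP so stronger rescue from cytokine killing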
Calb FLC: C. albicans growth inhibition with fluconazole, primary screen, CaCi-2 strain, Alamar Blue fluorescence. C. albicans CaCi-2 (fluconazole-resistant clinical isolate) + fluconazole, 48 h. growth inhibition, % (test concentration not listed). 0.57% of 300,000 active;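 active = growth inhibition above about 58% in most replicates, limit read from the data, passing the limit was not always enough; inconclusive = exactly half the replicates above a set limit; inactive = most replicates below a set limit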;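 note: all wells also contain fluconazole at 8 µg/ml as a sub-toxic cotreatment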
Numbers stand for hits; - = inactive; ? = inconclusive; . = no result shown. Most compounds without a hit are left out; they make up all but 5.7% or so of the library.

SMILES	CSC inhib	T cruzi inh	SKKanGAS inh	Mdm2 MdmX PPI	Beta cell apopt	Calb FLC
COc1ccc(NC(=O)c2c(N)no[n+]2[O-])c(OC)c1	-	-	-	-	-	-
CC1=C(C)/C(=N\OS(=O)(=O)c2ccc(C)cc2)C=CC1=O	89	.	.	.	106	.
C=CCN(C(=O)c1csnn1)C(C(=O)NCc1ccccc1)c1cccs1 (configuration not stated)	-	-	-	-	-	-
CC(C)N1CCN(Cc2ccc(Sc3nncn3C)o2)CC1CCO (configuration not stated)	-	-	-	-	-	-
Cc1cccc(C(=O)Nc2c(C(=O)N(C)C)cnn2-c2ccccc2)c1	-	-	-	-	-	-
Cc1csc2c(SCC(=O)NNC(=O)C(Cl)Cl)ncnc12	-	-	-	-	-	-
c1ccc(CN2CCC(Nc3nc(-c4cccnc4)nc4ccccc34)CC2)cc1	-	59	-	-	-	-
C/C(Cn1nnc([N+](=O)[O-])n1)=N\NC(=O)c1ccc(O)cc1O	-	?	-	-	.	-
O=C(Nc1ccc(S(=O)(=O)N2CCOCC2)cc1)c1ccco1	-	-	-	-	-	-
O=C(CN1C(=O)c2ccccc2C1=O)Nc1cccc2cccnc12	-	-	-	-	.	-
Cc1cc(C(=O)C(C)OC(=O)c2ccc(NC(=O)CC#N)cc2)c(C)n1-c1ccc(OC(F)F)cc1 (configuration not stated)	-	.	.	-	88	.
CCN(Cc1ccncc1)C(=O)c1cc(COc2c(C)cccc2C)on1	-	57	-	-	-	-
O=c1c(Cl)c(Cl)cnn1Cc1ccccc1Cl	-	-	-	.	-	-
CC1C(=O)Nc2ccc(S(=O)(=O)NCCc3ccc(Cl)cc3)cc2NC1=O (configuration not stated)	-	-	-	-	-	-
O=C(CN(c1ccc(Cl)cc1)S(=O)(=O)c1ccc(Cl)c([N+](=O)[O-])c1)NCCc1ccccc1	-	74.5	-	-	-	-
CCOc1ccc(NC(=O)CSc2nc3ccccc3nc2N2CCCC2)cc1	-	-	-	-	-	-
Cc1ccc(S(=O)(=O)Nc2ccc(-c3csc(-c4ccccc4)n3)cc2)cc1	112	-	-	-	-	-
CN(C)C(=S)Nc1ccc(Cc2ccncc2)cc1	-	-	-	-	-	-
Cc1cc2c(n1-c1ccc(Br)cc1)CC(C)(C)CC2=O	-	58	-	-	.	-
CN(C)CCNC(=S)Nc1cccc(Cl)c1	-	-	-	-	-	-
Oc1ccccc1-c1nc2c3ccccc3c3ccccc3c2[nH]1	-	-	86	.	-	-
C/C=C/c1ccc(OCC(=O)Nc2cc(S(=O)(=O)N3CCOCC3)ccc2N2CCCC2)c(OC)c1	-	-	-	-	.	-
C=C(C)CSc1nc2sc3c(c2c(=O)n1-c1ccccc1)CCN(C)C3	-	55	-	-	-	-
Cc1cccn2c(=O)nc(SCC(=O)NC3CCCCC3)nc12	-	-	-	-	-	-
Cc1cccnc1N1C(=O)c2ccc(C(=O)O)cc2C1=O	-	-	-	-	-	-
SMILES	CSC inhib	T cruzi inh	SKKanGAS inh	Mdm2 MdmX PPI	Beta cell apopt	Calb FLC
O=C(O)c1ccccc1-c1nc(-c2ccccc2)c(-c2ccccc2)[nH]1	-	-	-	-	-	-
CCn1c2ccccc2c2cc(NC(=O)c3ccc(C)c([N+](=O)[O-])c3)ccc21	-	-	-	-	-	-
O=C1C(NS(=O)(=O)c2cccs2)=C(N2CCOCC2)C(=O)c2ccccc21	-	-	-	-	-	-
O=C(NCc1ccncc1)C1CCN(S(=O)(=O)c2ccccc2)CC1	-	-	-	-	-	-
O=S(=O)(Nc1ccc(-c2csc(-c3ccccc3)n2)cc1)c1ccccc1	148	-	-	-	-	-
CC(=O)c1ccc(S(=O)(=O)N2CCN(c3nc(-c4cccnc4)nc4ccccc34)CC2)cc1	.	.	.	-	-	.
Oc1c(Br)cc(/C=N/n2c(-c3ccccc3)n[nH]c2=S)c(Br)c1O	106	-	-	.	-	-
C/C(Cn1nnc([N+](=O)[O-])n1)=N\NC(=O)c1ccc(Cl)c(Cl)c1	-	66	-	-	-	-
CC(NS(=O)(=O)OCC(Cl)(Cl)Cl)c1ccc(C(C)(C)C)cc1 (configuration not stated)	?	-	93	.	-	-
CSc1ccccc1NC(=O)c1cc(-c2cccnc2)nc2ccc(Br)cc12	-	69	-	-	-	-
COc1cc(/C=C2\C(=O)ON=C2c2ccc(Cl)cc2)ccc1O	87	-	-	-	-	-
Cc1ccc(-n2c(SCC(=O)Nc3ccc4c5c(cccc35)CC4)nc(O)cc2=O)cc1	-	-	52	-	-	-
CCOC(=O)C1CCCN(C2CCN(Cc3nc(-c4ccccc4)no3)CC2)C1 (configuration not stated)	-	70	-	-	-	?
COc1cccc(-c2sc3ccc(OC)cc3c2C#CC(C)(C)O)c1	118	.	.	-	-	.
Cc1ccccc1-n1c(=O)c(C#N)cc2c(=O)n3ccccc3nc21	-	-	-	-	.	54.5
COc1ccc(/C=N/N(C)C2=NS(=O)(=O)c3ccccc32)cc1	-	-	-	-	-	-
CC(Oc1ccc(Br)cc1)C(=O)NC1CCN(Cc2ccccc2)CC1 (configuration not stated)	-	58	-	-	-	.
N/C(Cc1ccc(Cl)cc1)=N\OC(=O)c1ccccc1	-	-	-	-	-	-
O=c1c2ccc([N+](=O)[O-])cc2ncn1Cc1ccccc1C(F)(F)F	-	-	-	-	-	-
COc1ccc(-n2c(SCC(=O)Nc3cccc4ccccc34)nc(O)cc2=O)cc1	-	-	-	-	-	-
O=C(NC(=S)Nc1ccccc1N1CCCCC1)c1ccco1	-	-	-	-	-	-
C/C(Cn1cnc([N+](=O)[O-])n1)=N\NC(=O)c1cccnc1	-	-	-	-	-	-
CNC(=O)COC(=O)c1c2c(nc3ccccc13)CCC2	-	-	-	-	-	110
Cc1ccc(CN(Cc2cccnc2)C(=O)CN2C(=O)COc3ccccc32)o1	-	55	-	-	-	-
Cc1cc(C)c(Cc2c(C)nc3c(C(=O)NCc4ccco4)cnn3c2C)c(C)c1	-	59	-	-	-	-
O=C(CSc1nc2c(cnn2-c2ccccc2)c(=O)[nH]1)N1N=C(c2cccs2)CC1c1ccc(F)cc1 (configuration not stated)	-	-	51	-	-	-
Cc1ccc(C(C[N+](=O)[O-])n2nc(C)cc2C)cc1 (configuration not stated)	101	-	-	-	-	-
O=C(COC(=O)c1ccc2[nH]c3c(c2c1)CCCC3)Nc1ccccc1	-	-	-	-	-	-
NS(=O)(=O)c1ccc(N2C(=O)C(=O)/C(=C(/O)c3ccccc3)C2c2ccc(Cl)cc2)cc1 (configuration not stated)	-	-	-	-	-	-

Screens: PubChem BioAssay, several laboratories
